Results: the RNAGym collection of RNA variant scans (doi:10.1002/anie.201605470)

B1: Osa-1-4 twister ribozyme (parent)
chain: CCGCCUAACACUGCCAAUGCCGGUCCCAAGCCCGGAUAAAAGUGGAGGGGGCGG

Variants of: B1
Experiment: self-cleavage, relative activity (ratio to wild type); higher = more cleavage; co-transcriptional
In short: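 A DNA template for a 54-nucleotide Oryza sativa twister ribozyme was synthesised with 97 % wild-type base and 1 % of each other base at the 48 positions downstream of the cleavage site. It was transcribed in vitro for 2 h at 37 °C, allowing co-transcriptional self-cleavage, then reverse-transcribed with a template-switching oligonucleotide, PCR-amplified and deep-sequenced. Cleavage status was scored from reads with or without upstream sequence. Relative activity is fraction cleaved normalised to wild type.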

Variant | self-cleavage
CCGCCUAACACUGCCAAUGCCGGUCCCAAUCCCGGAUAAAAGUGGAAGGGGCGG | 0.03
CCGCCUAACACUGCCAAUGCCGGUCCCAAUCCCGGAUAAAAGUGGAUGGGGCGG | 0.03
CCGCCUAACACUGCCAAUGCCGGUCCCAAUCCCGGAUAAAAGUGGAGGGUGCGG | 0.05
CCGCCUAACACUGCCAAUGCCGGUCCCAAUCCCGGAUAAAAGUGGAGGGAGCGG | 0.03
CCGCCUAACACUGCCAAUGCCGGUCCCAAUCCCGGAUAAAAGUGGAGGGCGCGG | 0.05
CCGCCUAACACUGCCAAUGCCGGUCCCAAUCCCGGAUAAAAGUGGAGGGGGCGC | 0.03
CCGCCUAACACUGCCAAUGCCGGUCCCAAUCCCGGAUAAAAGUGGAGGGGGCGU | 0.05
CCGCCUAACACUGCCAAUGCCGGUCCCAAUCCCGGAUAAAAGUGGAGGGGGCGA | 0.03
CCGCCUAACACUUCCAAUGCCGGUCCCAAGACCGGAUAAAAGUGGAGGGGGCGG | 0.02
CCGCCUAACACUCCCAAUGCCGGUCCCAAGACCGGAUAAAAGUGGAGGGGGCGG | 0.01
CCGCCUAACACUACCAAUGCCGGUCCCAAGACCGGAUAAAAGUGGAGGGGGCGG | 0.01
CCGCCUAACACUGCCAAUGCCGGUCCCAACCCCGGAUAAAAGUGGAGGGGGCUG | 0.04
CCGCCUAACACUGCCAAUGCCGGUCCCAACCCCGGAUAAAAGUGGAGGGGGCAG | 0.04
CCGCCUAACACUGCCAAUGCCGGUCCCAACCCCGGAUAAAAGUGGAGGGGGCCG | 0.02
CCGCCUAACACUGCCAAUGCCGGUCCCAAUCCCGGAUAAAAGUGGAGUGGGCGG | 0.02
CCGCCUAACACUGCCAAUGCCGGUCCCAAUCCCGGAUAAAAGUGGAGCGGGCGG | 0.02
CCGCCUAACACUGCCAAUGCCGGUCCCAAUCCCGGAUAAAAGUGGAGAGGGCGG | 0.02
CCGCCUAACACUGCCAAUGCCGGUCCCAAUCCCGGAUAAAAGUGUAGGGGGCGG | 0.02
CCGCCUAACACUGCCAAUGCCGGUCCCAAUCCCGGAUAAAAGUGCAGGGGGCGG | 0.02
CCGCCUAACACUGCCAAUGCCGGUCCCAAUCCCGGAUAAAAGUGAAGGGGGCGG | 0.03
CCGCCUAACACUGCCAAUGCCGGACCCAACCCCGGAUAAAAGUGGAGGGGGCGG | 0.03
CCGCCUAACACUGCCAAUGCCGGCCCCAACCCCGGAUAAAAGUGGAGGGGGCGG | 0.04
CCGCCUAACACUGCCAAUGCCGGGCCCAACCCCGGAUAAAAGUGGAGGGGGCGG | 0.01
CCGCCUAACACUGCCAAUGCCGGUCCCAACCCCGGACAAAAGUGGAGGGGGCGG | 0.04
CCGCCUAACACUGCCAAUGCCGGUCCCAACCCCGGAGAAAAGUGGAGGGGGCGG | 0.05

Variant | self-cleavage
CCGCCUAACACUGCCAAUGCCGGUCCCAACCCCGGAAAAAAGUGGAGGGGGCGG | 0.03
CCGCCUAACACUGCCAAUGCCGGUCCCAAGACCGGAUAAAAGUGGAGGGGGCGG | 0.04
CCGCCUAACACUGCCAAUGCCGGACCCAAUCCCGGAUAAAAGUGGAGGGGGCGG | 0.02
CCGCCUAACACUGCCAAUGCCGGCCCCAAUCCCGGAUAAAAGUGGAGGGGGCGG | 0.02
CCGCCUAACACUGCCAAUGCCGGGCCCAAUCCCGGAUAAAAGUGGAGGGGGCGG | 0.01
CCGCCUAACACUGCCAAAGCCGGUCCCAACCCCGGAUAAAAGUGGAGGGGGCGG | 0.05
CCGCCUAACACUGCCAACGCCGGUCCCAACCCCGGAUAAAAGUGGAGGGGGCGG | 0.05
CCGCCUAACACUGCCAAGGCCGGUCCCAACCCCGGAUAAAAGUGGAGGGGGCGG | 0.06
CCGCCUAACACUGCCAAUGCCGGUCCCAAUCCCGGAUAAAAGUCGAGGGGGCGG | 0.04
CCGCCUAACACUGCCAAUGCCGGUCCCAAUCCCGGAUAAAAGUAGAGGGGGCGG | 0.04
CCGCCUAACACUGCCAAUGCCGGUCCCAAUCCCGGAUAAAAGUUGAGGGGGCGG | 0.05
CCGCCUAACACUGCCAAUGCCGGUCCCAAGAUCGGAUAAAAGUGGAGGGGGCGG | 0.01
CCGCCUAACACUGCCAAUGCCGGUCCCAAGAGCGGAUAAAAGUGGAGGGGGCGG | 0.02
CCGCCUAACACUGCCAAUGCCGGUCCCAAGAACGGAUAAAAGUGGAGGGGGCGG | 0.04
CCGCCUAACACUGCCAAUGCCGGUCCCAAUCCCGGAUAAAAGAGGAGGGGGCGG | 0.04
CCGCCUAACACUGCCAAUGCCGGUCCCAAUCCCGGAUAAAAGGGGAGGGGGCGG | 0.04
CCGCCUAACACUGCCAAUGCCGGUCCCAAUCCCGGAUAAAAGCGGAGGGGGCGG | 0.04
CCGCCUAACACUGCCAAUGCCGGUCCCAAUCCCGGACAAAAGUGGAGGGGGCGG | 0.04
CCGCCUAACACUGCCAAUGCCGGUCCCAAUCCCGGAAAAAAGUGGAGGGGGCGG | 0.02
CCGCCUAACACUGCCAAUGCCGGUCCCAAUCCCGGAGAAAAGUGGAGGGGGCGG | 0.04
CCGCCUAACACUGCCAAUGCCGGUCCCAACCCCGGAUAAAAGUGGAGGGGUCGG | 0.03
CCGCCUAACACUGCCAAUGCCGGUCCCAACCCCGGAUAAAAGUGGAGGGGCCGG | 0.03
CCGCCUAACACUGCCAAUGCCGGUCCCAACCCCGGAUAAAAGUGGAGGGGACGG | 0.05
CCGCCUAACACUGCCAAUGCCGGUCCCAAUCCCGGAUAAAAGUGGAGGGGGCGG | 0.04
